ChEMBL document CHEMBL1137748, “Design, synthesis and characterization of novel 2-(2,4-disubstituted-thiazole-5-yl)-3-aryl-3H-quinazoline-4-one derivatives as inhibitors of NF-kappaB and AP-1 mediated transcription activation and as potential anti-inflammatory agents” (Eur J Med Chem, 2009)

Columns and labels:
HEK293 = test: Inhibition of NF-kappaB expressed in HEK293 cells assessed as inhibition of TNF-alpha-induced transcriptional activation at 10 uM treated 24 hrs before TNFalpha challenge measured after 20 to 24 hrs by luciferase assay relative to control; type: cell-based
In short: (§1)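 HEK/NF-κB cells stably carrying an NF-κB response element driving luciferase. Plated at 5×10^4 cells/well and held 24 h at 37 °C, 5% CO2. Compounds in 0.1% DMSO were added to replicate wells for 24 h, then TNF-α was added and cells were incubated 20–24 h. Bright-Glo lysis/substrate was added and luminescence read. The replicate mean was normalized to the maximal control.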

[1] = molecular target: Transcription factor Jun (Homo sapiens) (UniProt P05412); test: Inhibition of AP1 expressed in HEK293 cells assessed as inhibition of PMA-induced transcriptional activation at 10 uM treated 24 hrs before PMA challenge measured after 20 to 24 hrs by luciferase assay relative to control
Rattus norvegicus = test: Antiinflammatory activity in Sprague-Dawley rat assessed as protection against carrageenan-induced paw edema at 50 mg/kg, po administered 1 hr before carrageenan challenge measured after 3 hrs relative to control; type: functional
In short: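 Sprague-Dawley rats of either sex, 150–250 g, fasted 18 h, n = 4 per group, each group run against a vehicle control. Dosed orally at 50 mg/kg in freshly made 0.2% agar suspension. One hour later, 0.1 ml of 1% carrageenan in saline was injected subplantar into the right hind paw. Paw volume was read by plethysmometer at 3 h. % protection = (control − test)/control × 100.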

[2] = Inhibition of NF-kappaB expressed in HEK293 cells assessed as inhibition of TNF-alpha-induced transcriptional activation treated 24 hrs before TNFalpha challenge measured after 20 to 24 hrs by luciferase assay; type: cell-based; in short: as §1

Chain of Transcription factor Jun (Homo sapiens) (P05412 whole entry): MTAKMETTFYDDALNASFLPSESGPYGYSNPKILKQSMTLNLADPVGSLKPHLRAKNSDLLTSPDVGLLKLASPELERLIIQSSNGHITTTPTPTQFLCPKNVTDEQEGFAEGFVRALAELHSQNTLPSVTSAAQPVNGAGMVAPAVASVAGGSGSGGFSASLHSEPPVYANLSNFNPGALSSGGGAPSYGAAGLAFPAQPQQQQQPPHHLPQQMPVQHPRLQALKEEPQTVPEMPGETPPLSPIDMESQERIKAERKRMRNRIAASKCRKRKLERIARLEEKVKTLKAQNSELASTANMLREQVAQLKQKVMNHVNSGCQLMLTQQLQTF

inhibition [1] [%] | SMILES | inhibition (HEK293) [%] | Activity (Rattus norvegicus) [%] | IC50 [2] [µM]
0 | Cc1ccc(Nc2nc(-c3ccccc3)c(-c3nc4ccccc4c(=O)n3-c3ccc(Cl)cc3)s2)cc1 | 0 | – | –
32 | Cc1ccccc1-n1c(-c2sc(Nc3ccc(Cl)cc3)nc2-c2ccccc2)nc2ccccc2c1=O | 27 | 51 | –
7 | CC(=O)c1ccc(-n2c(-c3sc(Nc4ccccc4)nc3C)nc3ccccc3c2=O)cc1 | 15 | – | –
84 | Cc1nc(Nc2ccc(Cl)cc2)sc1-c1nc2ccccc2c(=O)n1-c1ccc(Cl)cc1 | 96 | 38 | 3.3
21 | Cc1nc(Nc2ccccc2)sc1-c1nc2ccccc2c(=O)n1-c1ccccc1Cl | 6 | – | –
2 | CC(=O)c1ccc(-n2c(-c3sc(Nc4ccc(Cl)cc4)nc3C)nc3ccccc3c2=O)cc1 | 0 | 13 | –
– | Cc1ccccc1-n1c(-c2sc(Nc3ccc(Cl)cc3)nc2C)nc2ccccc2c1=O | – | 45 | –
9 | Cc1nc(Nc2ccccc2)sc1-c1nc2ccccc2c(=O)n1-c1ccc(Cl)cc1 | 79 | 72 | 5.5
60 | Cc1ccccc1-n1c(-c2sc(Nc3ccccc3)nc2C)nc2ccccc2c1=O | 21 | 42 | –
16 | Cc1nc(Nc2ccccc2)sc1-c1nc2ccccc2c(=O)n1-c1ccccc1 | 25 | 12 | –
0 | COc1ccc(-n2c(-c3sc(Nc4ccc(Cl)cc4)nc3C)nc3ccccc3c2=O)cc1 | 0 | 5 | –
39 | Cc1cccc(-n2c(-c3sc(Nc4ccc(Cl)cc4)nc3C)nc3ccccc3c2=O)c1 | 2 | – | –
2 | Cc1ccc(-n2c(-c3sc(Nc4ccc(Cl)cc4)nc3C)nc3ccccc3c2=O)cc1 | 12 | 37 | –
0 | O=c1c2ccccc2nc(-c2sc(Nc3ccc(Cl)cc3)nc2-c2ccccc2)n1-c1ccccc1Cl | 24 | 61 | –
2 | CC(=O)c1ccc(-n2c(-c3sc(Nc4ccc(Cl)cc4)nc3N)nc3ccccc3c2=O)cc1 | 12 | 53 | –
0 | Cc1nc(Nc2ccc(Cl)cc2)sc1-c1nc2ccccc2c(=O)n1-c1ccccc1 | 0 | 4 | –
31 | CC(=O)c1ccc(-n2c(-c3sc(Nc4ccc(Cl)cc4)nc3-c3ccccc3)nc3ccccc3c2=O)cc1 | 0 | 23 | –
15 | CNc1nc(-c2ccccc2)c(-c2nc3ccccc3c(=O)n2-c2ccc(C(C)=O)cc2)s1 | 4 | – | –
27 | O=c1c2ccccc2nc(-c2sc(Nc3ccc(Cl)cc3)nc2-c2ccccc2)n1-c1ccccc1 | 0 | – | –
21 | Cc1nc(Nc2ccc(Cl)cc2)sc1-c1nc2ccccc2c(=O)n1-c1ccccc1Cl | 60 | 58 | –
– | COc1ccccc1-n1c(-c2sc(Nc3ccc(Cl)cc3)nc2C)nc2ccccc2c1=O | – | 27 | –
0 | Nc1nc(Nc2ccc(Cl)cc2)sc1-c1nc2ccccc2c(=O)n1-c1ccc(Cl)cc1 | 0 | 37 | –

SMILES | inhibition [1] [%] | inhibition (HEK293) [%] | Activity (Rattus norvegicus) [%] | IC50 [2] [µM]
CNc1nc(C)c(-c2nc3ccccc3c(=O)n2-c2ccc(C(C)=O)cc2)s1 | 0 | 71 | 42 | 5.5
CNc1nc(C)c(-c2nc3ccccc3c(=O)n2-c2cccc(C)c2)s1 | 20 | 10 | – | –
CNc1nc(C)c(-c2nc3ccccc3c(=O)n2-c2ccccc2C)s1 | 67 | 16 | 35 | –
CNc1nc(C)c(-c2nc3ccccc3c(=O)n2-c2ccc(Cl)cc2)s1 | 82 | 93 | 71 | 3.3
